Here are results for 17 molecules from ChEMBL document CHEMBL1123302, “Antagonists of substance P. Further modifications of substance P antagonists obtained by replacing either positions 7, 9 or 7, 8 and 11 of SP with D-amino acid residues” (J Med Chem, 1986).

Test [1] has as its target Substance-P receptor (Cavia porcellus) (UniProt P30547). The test is described as follows: In vitro inhibition of substance P (6-11) hexapeptide induced contractions of the guinea pig ileum at 5 uM. In kind it is tissue-based. The gist of the method: (§1)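 Agonist (SP or SP(6-11)-hexapeptide) dose-response curves on a 3-min cycle with 1-min contact, then washout. Dose ratio = agonist EC50 with antagonist / EC50 alone. At least two preparations per compound; ratios below 2 taken as insignificant.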

For test [2] the target is unchanged. The test is described as follows: In vitro inhibition of substance P (6-11) hexapeptide induced contractions of the guinea pig ileum at 10 uM. In kind it is tissue-based. In short, it runs like this: as §1
The target is the same in test [3]. The test is described as follows: In vitro inhibition of substance P induced contractions of the guinea pig ileum at 5 uM. In kind it is tissue-based. In short, it runs like this:
as §1

For test [4] the target is unchanged. Kind of test: In vitro inhibition of substance P induced contractions of the guinea pig ileum at 10 uM. The test is classed as tissue-based. The gist of the method: as §1
The target of test [5] is Substance-P receptor (Rattus norvegicus) (UniProt P14600). Kind of test: Antagonistic activity against Substance P receptor in rat spinal cord at concentration of 5 uM.
In test [6] the target is Metabotropic glutamate receptor 3 (Rattus norvegicus) (UniProt P31422). Kind of test: Antagonistic activity against Glutamate receptor in rat spinal cord at concentration of 50 uM. In kind it is functional, tissue-based. In short, it runs like this: (§2)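 Neonatal rat spinal cord, hemisected sagittally, superfused at 1 mL/min with oxygenated Krebs-Henseleit medium containing 0.5% urethane at room temperature. Agonists were given in 2-mL doses in the superfusate. Antagonist was superfused continuously for at least 15 min before agonist retesting. Read-out was ventral root depolarization (DC potential, ventral root vs cord body), measured as amplitude and area of response.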

Test [7] concerns the target Substance-P receptor (Rattus norvegicus) (UniProt P14600). The test is described as follows: Antagonistic activity against Substance P(6-11) receptor in rat spinal cord at concentration of 50 uM.
Test [8] shares this target. Kind of test: Antagonistic activity against Substance P receptor in rat spinal cord at concentration of 50 uM.
Test [9] has the same target. Kind of test: Antagonistic activity against Substance P(6-11) receptor in rat spinal cord at concentration of 5 uM.
The next test addresses Substance-P receptor (Rattus norvegicus, UniProt P14600). The test is described as follows: Histamine releasing activity of Substance P from isolated rat peritoneal mast cells. In kind it is functional. In short, it runs like this:
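Histamine release from isolated rat peritoneal mast cells, method of Fretwell et al. Dose-response curves were built over a range of concentrations, and EC50 values were calculated from the curves.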

Test [10] concerns the target Substance-P receptor (Rattus norvegicus) (UniProt P14600). The test is described as follows: Antagonistic activity against Substance P receptor in rat spinal cord at concentration of 10 uM.
Test [11] concerns the target Metabotropic glutamate receptor 3 (Rattus norvegicus) (UniProt P31422). The test is described as follows: Antagonistic activity against Glutamate receptor in rat spinal cord at concentration of 10 uM. In kind it is functional, tissue-based. The gist of the method:
as §2

Test [12] concerns the target Substance-P receptor (Rattus norvegicus) (UniProt P14600). Kind of test: Antagonistic activity against Substance P(6-11) receptor in rat spinal cord at concentration of 10 uM.

Sequence of Metabotropic glutamate receptor 3 (Rattus norvegicus) (P31422 23-879 limits assumed): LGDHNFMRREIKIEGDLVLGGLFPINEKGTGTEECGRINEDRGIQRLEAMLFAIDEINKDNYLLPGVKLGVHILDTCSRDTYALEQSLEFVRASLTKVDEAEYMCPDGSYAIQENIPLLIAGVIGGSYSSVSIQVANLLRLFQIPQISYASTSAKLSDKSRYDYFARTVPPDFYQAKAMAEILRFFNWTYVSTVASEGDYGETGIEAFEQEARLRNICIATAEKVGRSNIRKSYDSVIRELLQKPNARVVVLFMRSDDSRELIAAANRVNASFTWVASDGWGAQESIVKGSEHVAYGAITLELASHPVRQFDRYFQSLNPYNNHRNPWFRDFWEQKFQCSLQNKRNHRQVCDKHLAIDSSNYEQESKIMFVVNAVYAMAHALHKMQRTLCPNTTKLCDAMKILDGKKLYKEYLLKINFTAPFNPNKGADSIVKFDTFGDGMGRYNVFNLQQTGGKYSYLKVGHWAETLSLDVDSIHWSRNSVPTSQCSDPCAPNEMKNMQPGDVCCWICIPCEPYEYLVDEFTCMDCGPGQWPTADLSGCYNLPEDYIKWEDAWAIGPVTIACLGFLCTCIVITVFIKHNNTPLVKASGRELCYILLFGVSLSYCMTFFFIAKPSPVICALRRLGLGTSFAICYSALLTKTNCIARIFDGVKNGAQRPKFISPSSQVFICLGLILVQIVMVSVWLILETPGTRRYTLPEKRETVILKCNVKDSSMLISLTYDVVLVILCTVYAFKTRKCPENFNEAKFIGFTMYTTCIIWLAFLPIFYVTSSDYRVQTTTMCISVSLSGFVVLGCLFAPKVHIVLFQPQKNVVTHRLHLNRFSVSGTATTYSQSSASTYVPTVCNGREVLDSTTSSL
Sequence of Substance-P receptor (Rattus norvegicus) (P14600 whole entry, looked up, the tested form may be a part): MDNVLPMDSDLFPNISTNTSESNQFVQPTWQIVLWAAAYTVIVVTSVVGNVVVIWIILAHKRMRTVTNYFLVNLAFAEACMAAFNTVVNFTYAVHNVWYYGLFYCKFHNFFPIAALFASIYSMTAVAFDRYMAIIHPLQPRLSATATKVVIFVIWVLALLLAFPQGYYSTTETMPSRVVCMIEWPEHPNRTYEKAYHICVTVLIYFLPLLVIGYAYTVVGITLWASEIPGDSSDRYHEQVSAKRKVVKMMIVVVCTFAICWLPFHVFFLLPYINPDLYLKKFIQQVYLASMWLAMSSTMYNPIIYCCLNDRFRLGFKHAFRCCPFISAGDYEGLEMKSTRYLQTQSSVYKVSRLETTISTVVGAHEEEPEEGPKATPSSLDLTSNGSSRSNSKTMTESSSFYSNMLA
Sequence of Substance-P receptor (P14600 whole entry): as the sequence (P14600 whole entry, looked up, the tested form may be a part) above
Sequence of Substance-P receptor (Cavia porcellus) (P30547 whole entry): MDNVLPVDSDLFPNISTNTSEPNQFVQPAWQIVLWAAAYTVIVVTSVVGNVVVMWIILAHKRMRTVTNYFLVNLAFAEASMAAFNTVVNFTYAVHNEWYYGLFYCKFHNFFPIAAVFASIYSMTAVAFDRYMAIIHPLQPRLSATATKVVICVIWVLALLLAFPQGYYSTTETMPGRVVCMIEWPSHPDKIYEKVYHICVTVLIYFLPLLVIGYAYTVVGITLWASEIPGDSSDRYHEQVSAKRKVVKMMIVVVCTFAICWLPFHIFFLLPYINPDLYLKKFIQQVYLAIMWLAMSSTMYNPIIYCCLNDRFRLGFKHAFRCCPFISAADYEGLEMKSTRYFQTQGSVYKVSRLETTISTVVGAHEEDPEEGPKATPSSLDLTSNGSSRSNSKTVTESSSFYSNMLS

With `COC(=O)[C@H](CCSC)NC(=O)[C@H](CC(C)C)NC(=O)[C@@H](Cc1c[nH]c2ccccc12)NC(=O)[C@H](Cc1ccccc1)NC(=O)[C@@H](Cc1ccccc1)NC(=O)[C@H](CCCN=C(N)N)NC(=O)[C@H](CC(N)=O)NC(=O)C1CCCN1C(=O)[C@H](CCCCN)NC(=O)C1CCCN1C(=O)[C@@H](N)CCCN=C(N)N` (stereo in doubt), the Activity in test [1] amounted to 2.2 dose ratio; in test [2], 4 dose ratio; in test [3], 2.2 dose ratio; in [4], 6 dose ratio.

As to `COC(=O)[C@@H](CCSC)NC(=O)C(CC(C)C)SCCNC(=O)[C@H](Cc1ccccc1)NC(=O)[C@@H](Cc1ccccc1)NC(=O)[C@H](CCC(N)=O)NC(=O)[C@H](CCC(N)=O)NC(=O)C1CCCN1C(=O)OC(C)(C)C` (stereo in doubt), the Change in amplitude response in [5] was 42%; in [6] it was -50%; in test [7], -80%; in test [8] it was -62%; in test [9] it was -7%. The Activity in test [1], in [2], in [3] and in test [4] was less than 2 dose ratio in each case.

In the case of `COC(=O)C(CCSC)NC(=O)[C@@H](CC(C)C)SCCNC(=O)[C@@H](Cc1ccccc1)NC(=O)[C@H](Cc1ccccc1)NC(=O)[C@H](CCC(N)=O)NC(=O)[C@H](CCC(N)=O)NC(=O)[C@H]1CCCN1C(=O)[C@H](CCCCN)NC(=O)[C@H]1CCCN1C(=O)[C@@H](N)CCCN=C(N)N` (stereo in doubt), the Activity in [1] is 3.1 dose ratio; in test [2], 19 dose ratio; in test [3], less than 2 dose ratio; in test [4] it was less than 2 dose ratio.

Take `CSCC[C@H](NC(=O)[C@H](CC(C)C)NC(=O)[C@@H](Cc1c[nH]c2ccccc12)NC(=O)[C@H](Cc1ccccc1)NC(=O)[C@@H](Cc1ccccc1)NC(=O)[C@H](CCCNC(=N)N)NC(=O)[C@H](CC(N)=O)NC(=O)[C@@H]1CCCN1C(=O)[C@H](CCCCNC(=O)OCc1ccccc1)NC(=O)[C@H]1CCCN1C(=O)[C@H](CCCNC(=N)N)NC(=O)OCc1ccccc1)C(N)=O`: 0.5 µM corresponded to half-maximal inhibition at Substance-P receptor (IC50).

As to `COC(=O)[C@@H](CCSC)NC(=O)[C@H](CC(C)C)N(C)C(=O)CN(C)C(=O)[C@H](Cc1ccccc1)NC(=O)[C@@H](Cc1ccccc1)NC(=O)[C@H](CCC(N)=O)NC(=O)[C@H](CCC(N)=O)NC(=O)C1CCCN1C(=O)OC(C)(C)C` (stereo in doubt), the Activity in test [1], in [2], in test [3] and in [4] was less than 2 dose ratio throughout.

As to `CSCC[C@H](NC(=O)[C@H](CC(C)C)NC(=O)[C@@H](Cc1c[nH]c2ccccc12)NC(=O)[C@H](Cc1ccccc1)NC(=O)[C@@H](Cc1ccccc1)NC(=O)[C@H](CCCN=C(N)N)NC(=O)[C@H](CC(N)=O)NC(=O)C1CCCN1C(=O)[C@H](CCCCN)NC(=O)C1CCCN1C(=O)[C@@H](N)CCCN=C(N)N)C(=O)O` (stereo in doubt), the Activity in test [1], in test [2], in [3] and in test [4] was less than 2 dose ratio throughout.

With `COC(=O)[C@@H](CCSC)NC(=O)[C@@H](CC(C)C)NC(=O)CNC(=O)[C@@H](Cc1c[nH]c2ccccc12)NC(=O)[C@@H](Cc1c[nH]c2ccccc12)NC(=O)[C@H](CCC(N)=O)NC(=O)[C@H](CCC(N)=O)NC(=O)[C@@H]1CCCN1C(=O)[C@H](CCCCNC(=O)OCc1ccccc1)NC(=O)[C@@H]1CCCN1C(=O)[C@H](CCCN=C(N)N)NC(=O)OCc1ccccc1`, the Activity in [1] came out at 34 dose ratio; in test [2], 37 dose ratio; in test [3], 15 dose ratio; in test [4] it was 17.2 dose ratio.

Take `COC(=O)[C@@H](CCSC)NC(=O)[C@H](CC(C)C)SCCNC(=O)[C@H](Cc1ccccc1)NC(=O)[C@@H](Cc1ccccc1)NC(=O)[C@H](CCCN=C(N)N)NC(=O)[C@H](CC(N)=O)NC(=O)OCc1ccccc1`: the Activity was found to be 69 dose ratio in [1], 225 dose ratio in [2], 5.8 dose ratio in test [3] and 18.2 dose ratio in test [4].

Consider `COC(=O)C(CCSC)NC(=O)[C@H](CC(C)C)SCCNC(=O)[C@@H](Cc1ccccc1)NC(=O)[C@@H](Cc1ccccc1)NC(=O)[C@H](CCC(N)=O)NC(=O)[C@H](CCC(N)=O)NC(=O)[C@H]1CCCN1C(=O)[C@H](CCCCN)NC(=O)[C@H]1CCCN1C(=O)[C@@H](N)CCCN=C(N)N` (stereo in doubt), for which the Activity is 2.5 dose ratio in [1], 3.4 dose ratio in test [2], 2.7 dose ratio in test [3] and 3.6 dose ratio in test [4].

For the molecule `COC(=O)[C@@H](CCSC)NC(=O)[C@H](CC(C)C)SCCNC(=O)[C@H](Cc1ccccc1)NC(=O)[C@@H](Cc1ccccc1)NC(=O)[C@H](CCCN=C(N)N)NC(=O)[C@H](CC(N)=O)NC(=O)C1CCCN1C(=O)[C@H](CCCCNC(=O)OCc1ccccc1)NC(=O)C1CCCN1C(=O)[C@H](CCCN=C(N)N)NC(=O)OCc1ccccc1` (stereo in doubt), the Activity in test [1] amounted to 54.5 dose ratio; in [2], 68 dose ratio; in [3] it was 18.5 dose ratio; in test [4], 20 dose ratio.

Take `COC(=O)[C@@H](CCSC)NC(=O)[C@H](CC(C)C)N(C)C(=O)CN(C)C(=O)[C@H](Cc1ccccc1)NC(=O)[C@@H](Cc1ccccc1)NC(=O)[C@H](CCC(N)=O)NC(=O)[C@H](CCC(N)=O)NC(=O)C1CCCN1C(=O)[C@H](CCCCN)NC(=O)C1CCCN1C(=O)[C@@H](N)CCCN=C(N)N` (stereo in doubt): the Activity in [1] is less than 2 dose ratio; in test [2], 2.5 dose ratio; in [3], less than 2 dose ratio; in [4], less than 2 dose ratio.

With `COC(=O)[C@@H](CCSC)NC(=O)[C@@H](CC(C)C)SCCNC(=O)[C@@H](Cc1ccccc1)NC(=O)[C@@H](Cc1ccccc1)NC(=O)[C@H](CCC(N)=O)NC(=O)[C@H](CCC(N)=O)NC(=O)[C@H]1CCCN1C(=O)[C@H](CCCCNC(=O)OCc1ccccc1)NC(=O)[C@H]1CCCN1C(=O)[C@H](CCCN=C(N)N)NC(=O)OCc1ccccc1`, the IC50 (in general, the concentration that gives 50% inhibition) against Substance-P receptor is 25 µM.

On to `COC(=O)[C@@H](CCSC)NC(=O)[C@H](CC(C)C)SCCNC(=O)[C@@H](Cc1ccccc1)NC(=O)[C@@H](Cc1ccccc1)NC(=O)[C@H](CCC(N)=O)NC(=O)[C@H](CCC(N)=O)NC(=O)[C@H]1CCCN1C(=O)[C@H](CCCCNC(=O)OCc1ccccc1)NC(=O)[C@H]1CCCN1C(=O)[C@H](CCCNC(=N)N)NC(=O)OCc1ccccc1`, for which the IC50 against Substance-P receptor is 33 µM.

Consider `COC(=O)[C@@H](CCSC)NC(=O)[C@H](CC(C)C)SCCNC(=O)[C@H](Cc1ccccc1)NC(=O)[C@@H](Cc1ccccc1)NC(=O)[C@H](CCC(N)=O)NC(=O)[C@H](CCC(N)=O)NC(=O)C1CCCN1C(=O)OC(C)(C)C` (stereo in doubt), for which the Change in amplitude response in test [5] is 40%; in test [6] it was -43%; in test [7], -74%; in test [8] it was -54%; in [9], -28%. Also, the Activity in test [1] is 3 dose ratio; in [2], 10 dose ratio; in [3], less than 2 dose ratio; in [4] it was 2.3 dose ratio.

Regarding `COC(=O)[C@@H](CCSC)NC(=O)C(CC(C)C)NC(=O)[C@@H](Cc1c[nH]c2ccccc12)NC(=O)[C@H](Cc1c[nH]c2ccccc12)NC(=O)[C@@H](Cc1c[nH]c2ccccc12)NC(=O)[C@H](CCC(N)=O)NC(=O)[C@H](CCC(N)=O)NC(=O)[C@@H]1CCCN1C(=O)[C@H](CCCCNC(=O)OCc1ccccc1)NC(=O)[C@@H]1CCCN1C(=O)[C@H](CCCN=C(N)N)NC(=O)OCc1ccccc1` (stereo in doubt), the Activity in test [1] stood at 7.2 dose ratio; in test [2] it was 10.7 dose ratio; in test [3], 6.2 dose ratio; in test [4], 9.8 dose ratio.

As for `COC(=O)[C@H](CCSC)NC(=O)[C@H](CC(C)C)NC(=O)[C@@H](Cc1c[nH]c2ccccc12)NC(=O)[C@H](Cc1ccccc1)NC(=O)[C@@H](Cc1ccccc1)NC(=O)[C@H](CCCCN)NC(=O)[C@H](CC(N)=O)NC(=O)C1CCCN1C(=O)[C@H](CCCCN)NC(=O)C1CCCN1C(=O)[C@@H](N)CCCN=C(N)N` (stereo in doubt), the results for the Change in amplitude response in test [10], in [11] and in test [12] were 9%, 8% and -54%, respectively. Also, the Activity in test [1], in test [2], in test [3] and in test [4] was less than 2 dose ratio in each case.

The molecule `CSCCC(NC(=O)C(CC(C)C)NC(=O)[C@@H](Cc1c[nH]c2ccccc12)NC(=O)[C@H](Cc1ccccc1)NC(=O)[C@@H](Cc1c[nH]c2ccccc12)NC(=O)[C@H](CCC(N)=O)NC(=O)[C@H](CCC(N)=O)NC(=O)[C@@H]1CCCN1C(=O)[C@H](CCCCN)NC(=O)[C@H]1CCCN1C(=O)[C@@H](N)CCCNC(=N)N)C(N)=O` (stereo in doubt) came in with an IC50 against Substance-P receptor of 4 µM.
